Assay results published in ChEMBL document CHEMBL1130336, “Polyanion inhibitors of human immunodeficiency virus and other viruses. 6. Micelle-like anti-HIV polyanionic compounds based on a carbohydrate core” (J Med Chem, 1997).

Legend:
[1] = system: CEM-4; assay: Concentration required to reduce the viability of uninfected CEM-4 cells by 50%; type: functional; conditions: Homo sapiens
How it was run: (§1)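 Cytotoxicity in uninfected CEM-4 or MT-4 cells, measured as inhibition of cell growth. The value is the concentration that lowers viability by 50%.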

[2] = system: CEM-4; assay: Inhibitory concentration required to inhibit HIV-induced cytopathicity in CEM-4 cells by 50%; type: functional, cell-based; conditions: Homo sapiens
How it was run: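 CEM-4 cells infected with HIV-1 (strain HTLV-III_B/LAI). The end point is 50% inhibition of HIV-induced cytopathicity.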

[3] = system: E6SM; assay: Concentration required to cause a microscopically detectable alteration of normal E6SM cell morphology; type: functional, cell-based; conditions: Homo sapiens, read-out: IC50
How it was run: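 Minimum cytotoxic concentration, read microscopically as the level that causes a detectable alteration of normal cell morphology.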

[4] = system: E6SM; assay: Concentration required to reduce herpes simplex virus-1TK( B2006) inducted cytopathicity by 50% (E6SM cells); type: functional, cell-based; conditions: Homo sapiens
How it was run: (§2)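 Virus was added in the presence of compound, and the cells were incubated until cytopathic effect was scored. The value is the concentration that reduces virus-induced CPE by 50%.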

[5] = system: E6SM; assay: Concentration required to reduce herpes simplex virus-1TK (F) inducted cytopathicity by 50% (E6SM cells); type: functional, cell-based; conditions: Homo sapiens; how it was run: as §2
[6] = system: E6SM; assay: Concentration required to reduce herpes simplex virus-1TK (KOS) inducted cytopathicity by 50% (E6SM cells); type: functional, cell-based; conditions: Homo sapiens; how it was run: as §2
[7] = system: E6SM; assay: Concentration required to reduce herpes simplex virus-1TK (McIntyre) inducted cytopathicity by 50% (E6SM cells); type: functional, cell-based; conditions: Homo sapiens; how it was run: as §2
[8] = system: E6SM; assay: Concentration required to reduce herpes simplex virus-1TK (VMW1837) inducted cytopathicity by 50% (E6SM cells); type: functional, cell-based; conditions: Homo sapiens; how it was run: as §2
[9] = system: E6SM; assay: Concentration required to reduce herpes simplex virus-2(196) inducted cytopathicity by 50% (E6SM cells); type: functional, cell-based; conditions: Homo sapiens; how it was run: as §2
[10] = system: E6SM; assay: Concentration required to reduce herpes simplex virus-2(G) inducted cytopathicity by 50% (E6SM cells); type: functional, cell-based; conditions: Homo sapiens; how it was run: as §2
[11] = system: Vaccinia virus; assay: Concentration required to reduce vaccinia virus-inducted cytopathicity by 50% (E6SM cells); type: functional, organism-based, Orthopoxvirus vaccinia
[12] = system: Human immunodeficiency virus 1; assay: Concentration required to inhibit by 50% human immunodeficiency virus-1 induced syncytium formation upon coculturing persistently HIV-infected HUT-78 cells with MOLT-4 cells; type: functional, organism-based; conditions: Human immunodeficiency virus 1, MOLT-4
How it was run: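 MOLT-4 (clone 8) cells at 1 × 10^6 cells/mL, cocultured with an equal number of persistently infected HUT-78/HIV-1 or HUT-78/HIV-2 cells across a range of compound concentrations. Giant cells were counted under the microscope after 24 h of cocultivation. The value is the concentration giving 50% inhibition of syncytium formation.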

[13] = system: HEL; assay: Concentration required to inhibit HEL cell growth by 50%; type: functional, cell-based; conditions: Homo sapiens
[14] = system: HEL; assay: Concentration required to reduce human cytomegalo virus(AD-169) inducted cytopathicity by 50% (HEL cells); type: functional, cell-based; how it was run: as §2
[15] = system: HEL; assay: Concentration required to reduce human cytomegalo virus(Davis) inducted cytopathicity by 50% (HEL cells); type: functional, cell-based; how it was run: as §2
[16] = system: HeLa; assay: Concentration required to reduce Coxsackie virus-inducted cytopathicity by 50% (HeLa cells); type: functional, cell-based; conditions: Homo sapiens
[17] = system: HeLa; assay: Concentration required to reduce polio-1 virus-inducted cytopathicity by 50% (HeLa cells); type: functional, cell-based; conditions: Homo sapiens
[18] = system: HeLa; assay: Concentration required to reduce vesicular stomatitis virus-inducted cytopathicity by 50% (HeLa cells); type: functional, cell-based; conditions: Homo sapiens
[19] = system: MT4; assay: Concentration required to reduce the viability of uninfected MT-4 cells by 50%; type: functional; conditions: Homo sapiens; how it was run: as §1
[20] = system: MT4; assay: Concentration required to inhibit human immunodeficiency virus-2 induced cytopathicity in MT-4 cells by 50%; type: functional, cell-based
How it was run: (§3)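 MT-4 cells infected with HIV-1 (strain HTLV-III_B/LAI) or HIV-2 (strain LAV_ROD). The end point is 50% inhibition of virus-induced cytopathicity.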

[21] = system: Vero; assay: Concentration required to cause a microscopically detectable alteration of normal Vero cell morphology; type: functional, cell-based; conditions: Chlorocebus sabaeus
[22] = system: Vero; assay: Concentration required to reduce Coxsackie virus-inducted cytopathicity by 50% (Vero cells); type: functional, cell-based; conditions: Chlorocebus sabaeus
[23] = system: Vero; assay: Concentration required to reduce Junin virus-inducted cytopathicity by 50% (Vero cells); type: functional, cell-based; conditions: Chlorocebus sabaeus
[24] = system: Vero; assay: Concentration required to reduce forest virus-inducted cytopathicity by 50% (Vero cells); type: functional, cell-based; conditions: Chlorocebus sabaeus
[25] = system: Vero; assay: Concentration required to reduce Tacaribe virus-inducted cytopathicity by 50% (Vero cells); type: functional, cell-based; conditions: Chlorocebus sabaeus
[26] = system: Vero; assay: Concentration required to reduce parainfluenza-3 virus-inducted cytopathicity by 50% (Vero cells); type: functional, cell-based; conditions: Chlorocebus sabaeus
[27] = system: Vero; assay: Concentration required to reduce reovirus-1 inducted cytopathicity by 50% (Vero cells); type: functional, cell-based; conditions: Chlorocebus sabaeus
[28] = system: Vero; assay: Concentration required to reduce sindbis virus-inducted cytopathicity by 50% (Vero cells); type: functional, cell-based; conditions: Chlorocebus sabaeus
[29] = system: MT4; assay: Concentration required to inhibit human immunodeficiency virus-1 induced cytopathicity in MT-4 cells by 50%; type: functional, cell-based; how it was run: as §3
[30] = system: E6SM; assay: Concentration required to reduce herpes simplex virus-2(Lyons) inducted cytopathicity by 50% (E6SM cells); type: functional, cell-based; conditions: Homo sapiens; how it was run: as §2
[31] = system: HeLa; assay: Concentration required to cause a microscopically detectable alteration of normal Hela cell morphology; type: functional, cell-based; conditions: Homo sapiens
[32] = system: Human immunodeficiency virus 2; assay: Concentration required to inhibit by 50% human immunodeficiency virus-2 induced syncytium formation upon coculturing persistently HIV-infected HUT-78 cells with MOLT-4 cells; conditions: HUT-78, MOLT-4

SMILES	minimum cytotoxic concentration [3] [µM]	IC50 [4] [µM]	IC50 [6] [µM]	IC50 [8] [µM]	IC50 [10] [µM]	IC50 [12] [µM]	IC50 [13] [µM]	IC50 [14] [µM]	IC50 [15] [µM]	IC50 [16] [µM]	IC50 [18] [µM]	CC50 [19] [µM]	IC50 [20] [µM]	IC50 [21] [µM]	IC50 [22] [µM]	IC50 [23] [µM]	IC50 [25] [µM]	IC50 [26] [µM]	IC50 [27] [µM]	IC50 [28] [µM]	other results
O=C(O)CC(SCCCOC[C@H]1O[C@@H](OCCCSC(CC(=O)O)C(=O)O)[C@H](OCCCSC(CC(=O)O)C(=O)O)[C@@H](OCCCSC(CC(=O)O)C(=O)O)[C@@H]1OCCCSC(CC(=O)O)C(=O)O)C(=O)O (stereo partly specified)	> 296	> 296	> 296	> 296	> 296	> 185	> 37	> 37	> 37	> 148	> 148	> 185	> 185	> 148	> 148	> 37	> 37	> 148	> 148	> 148	CC50 [1]: > 74 µM; IC50 [2]: > 74 µM; IC50 [5]: > 296 µM; IC50 [7]: > 296 µM; IC50 [9]: > 296 µM; IC50 ([11]; Orthopoxvirus vaccinia, E6SM): > 296 µM; IC50 [17]: > 148 µM; IC50 [24]: > 148 µM; IC50 [29]: 85.9 µM; IC50 [30]: > 296 µM
O=S(=O)(O)CCSCCCOC[C@H]1O[C@@H](OCCCSCCS(=O)(=O)O)[C@H](OCCCSCCS(=O)(=O)O)[C@@H](OCCCSCCS(=O)(=O)O)[C@@H]1OCCCSCCS(=O)(=O)O	> 333	> 333	> 333	> 333	> 333	> 208	> 42	> 42	> 333	> 167	> 167	> 208	> 208	> 167	> 167	> 42	> 42	> 167	> 167	> 167	CC50 [1]: > 83.3 µM; IC50 [2]: > 83.3 µM; IC50 [5]: > 333 µM; IC50 [7]: > 333 µM; IC50 [9]: > 333 µM; IC50 ([11]; e6sm): > 167 µM; IC50 [31]: > 167 µM; IC50 [17]: > 167 µM; IC50 [24]: > 167 µM; IC50 [30]: > 42 µM; IC50 [32]: > 208 µM
O=C(O)CC(SCCCOC[C@H]1O[C@@H](O[C@H]2[C@H](OCCCSC(CC(=O)O)C(=O)O)[C@@H](OCCCSC(CC(=O)O)C(=O)O)C(OCCCSC(CC(=O)O)C(=O)O)O[C@@H]2COCCCSC(CC(=O)O)C(=O)O)[C@H](OCCCSC(CC(=O)O)C(=O)O)[C@@H](OCCCSC(CC(=O)O)C(=O)O)[C@@H]1OCCCSC(CC(=O)O)C(=O)O)C(=O)O (stereo partly specified)	> 181	45	> 181	> 181	> 45	1.8	> 22	1.4	0.4	> 181	> 181	> 56.4	4.17	> 181	> 181	> 22	> 22	> 181	> 181	> 181	IC50 ([11]; Orthopoxvirus vaccinia, E6SM): > 181 µM; IC50 [31]: > 181 µM; IC50 [29]: 0.04 µM; IC50 [32]: 54.2 µM
O=C(O)CCSCCCOC[C@H]1O[C@@H](OCCCSCCC(=O)O)[C@H](OCCCSCCC(=O)O)[C@@H](OCCCSCCC(=O)O)[C@@H]1OCCCSCCC(=O)O	–	–	–	–	–	–	–	–	–	–	–	–	–	–	–	–	–	–	–	–	CC50 [1]: > 98 µM; IC50 [2]: > 98 µM
O=C(O)CC(SCCCOC[C@H]1O[C@@H](O[C@H]2[C@H](OCCCSC(CC(=O)O)C(=O)O)[C@@H](OCCCSC(CC(=O)O)C(=O)O)[C@@H](OCCCSC(CC(=O)O)C(=O)O)O[C@@H]2COCCCSC(CC(=O)O)C(=O)O)[C@H](OCCCSC(CC(=O)O)C(=O)O)[C@@H](OCCCSC(CC(=O)O)C(=O)O)[C@@H]1OCCCSC(CC(=O)O)C(=O)O)C(=O)O (stereo partly specified)	> 181	68	136	> 181	136	3.61	> 22	6.3	3.6	> 181	> 181	> 56.4	4.47	> 181	> 181	> 22	> 22	> 181	> 181	> 181	IC50 ([11]; Orthopoxvirus vaccinia, E6SM): > 181 µM; IC50 [31]: > 181 µM; IC50 [29]: 0.37 µM; IC50 [32]: 54.2 µM
